Measurements pooled from the literature.
Lines come from different studies, so protocols differ.
Cell line: MRC5
Effect on: cell growth or viability

CC1=CC(=O)c2c(O)cccc2C1=O — IC50 (SRB): 5.15 µM
CC(C)=CCOc1c2occc2cc2ccc(=O)oc12 — IC50 (MTT; 72 h): > 100 µM
N.N.[Cl][Pt][Cl] — EC50 (SRB): 5.8 µM
CC(C)(C)OC(=O)N1CCN(c2cc(-c3cnc4[nH]cc(C(=O)c5ccc(F)cc5)c4c3)ccn2)CC1 — viability (MTT; 10 µM; 48 h): 78.9%
COc1c2c(cc3c1OCO3)[C@]13C=C[C@H](OC)C[C@@H]1[N@](C2)C[C@H]3OC(=O)c1ccc2ccccc2c1 — IC50 (WST-1): > 10 µM
Nc1cc(Cl)c(Cl)cc1N — IC50 (72 h): > 250 µM
CS(=O)(=O)N1CCN(c2ccc(-c3cnc4[nH]cc(C(=O)c5ccc(F)cc5)c4c3)cn2)CC1 — viability (MTT; 10 µM; 48 h): 79.1%
C=CCc1cc(OC)c2c(c1)OCO2 — IC50 (SRB): 420 µM
O=c1c2ccccc2[se]n1-c1ccccc1 — IC50 (MTT; 72 h): 94 µM
CCOC(=O)CCn1cc(C(=O)c2ccc(F)cc2)c2cc(-c3ccc(N4CCN(C(=O)OC(C)(C)C)CC4)nc3)cnc21 — viability (MTT; 10 µM; 48 h): 92.1%
Nc1cc(Br)c(Br)cc1N — IC50 (72 h): 200 µM
COc1c2c(cc3c1OCO3)[C@]13C=C[C@H](OC)C[C@@H]1[N@](C2)C[C@H]3OC(=O)c1ccoc1 — IC50 (WST-1): > 10 µM
CC(C)(C)OC(=O)N1CCN(c2ccc(-c3cnc4[nH]cc(C(=O)c5ccc(F)cc5)c4c3)cc2)CC1 — viability (MTT; 10 µM; 48 h): 78.7%
